Data as given in ChEMBL document CHEMBL3763022, “Potent dual inhibitors of Plasmodium falciparum M1 and M17 aminopeptidases through optimization of S1 pocket interactions” (Eur J Med Chem, 2016).
≈ marks a conversion by molar mass, not a printed value.

What was measured:
Plasmodium falciparum [1] = assay: Antiparasitic activity against Plasmodium falciparum Dd2 assessed as growth inhibition after 72 hrs by DAPI staining-based confocal image analysis; format: functional, organism-based; details: Dd2, 72 h
Method in brief: (§1)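 Sorbitol-synchronised ring-stage parasites in human O+ erythrocytes at 2% parasitaemia, 0.3% haematocrit, incubated 72 h at 37 °C (5% CO2) with three-step log serial dilutions from 20 μM top, 0.4% DMSO final. Staining with DAPI/saponin/Triton X/EDTA in PBS, confocal imaging, parasite count.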

Plasmodium falciparum [2] = assay: Antiparasitic activity against Plasmodium falciparum 3D7 assessed as growth inhibition after 72 hrs by DAPI staining-based confocal image analysis; format: functional, organism-based; details: 3D7, 72 h; method in brief: as §1
Plasmodium falciparum [3] = assay: Antiparasitic activity against chloroquine/quinine/pyrimethamine/sulfadoxine/NITD609-resistant Plasmodium falciparum Dd2 clone 2 assessed as growth inhibition after 72 hrs by DAPI staining-based confocal image analysis; format: functional, organism-based; details: Dd2, 72 h; method in brief: as §1
HEK293 = assay: Cytotoxicity against HEK293 cells assessed as cell viability after 72 hrs by resazurin assay; format: cell-based; details: human, hek293, 72 h
Method in brief: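 HEK293 cells in DMEM with 10% FCS, seeded at 2000 cells/well and left to adhere overnight. Compound dose response with top final 40 μM, 0.4% DMSO. Exposure 72 h at 37 °C, 5% CO2. Medium then replaced by 44 μM resazurin in serum-free DMEM for 4-6 h. Fluorescence read at ex/em 530/595 nm.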

[4] = Inhibition of recombinant Plasmodium falciparum M17 aminopeptidase using H-Leu-NHMec as substrate preincubated for 10 mins followed by addition of substrate by spectrofluorimetric analysis
Method in brief: (§2)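 E. coli-expressed enzymes, purified by Ni-NTA and size exclusion. Preincubation 10 min at 37°C with inhibitor: M1 in 100 mM Tris pH 8.0; M17 in 50 mM Tris pH 8.0, 2 mM CoCl2. Substrate H-Leu-NHMec kept below Km. Fluorescence ex 355/em 460 nm followed to steady-state velocity. Inhibitor range 500pM–500 μM. Ki from Dixon plots (1/V vs [I]).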

[5] = Inhibition of recombinant Plasmodium falciparum M1 aminopeptidase using H-Leu-NHMec as substrate preincubated for 10 mins followed by addition of substrate by spectrofluorimetric analysis; method in brief: as §2
[6] = Partition coefficient, log D of the compound at pH 7.4 by HPLC method; format: physicochemical; details: octanol/water
Method in brief: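 LogD estimated by gradient HPLC (Lombardo-derived method). C18-type Hydro-RP column with 50 mM ammonium acetate pH 7.4 and an acetonitrile gradient of 0–100% over 13.5 min. UV detection at 220/254 nm. Retention compared with nine standards of shake-flask-determined partition coefficients.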

[7] = Half life in mouse liver microsomes at 1 uM by LC/MS analysis; format: ADME
Method in brief: (§3)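 Human or mouse liver microsomes, 0.4 mg/mL protein in 0.1 M phosphate pH 7.4, with 1 µM compound at 37°C. Reactions started with an NADPH-regenerating system (NADP, glucose-6-phosphate, G6P dehydrogenase) plus MgCl2. Quenched with ice-cold acetonitrile at time points from 0 to 60 min. Parent compound remaining in supernatant measured by LC-MS.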

[8] = Kinetic solubility of compound in HCl at pH 2 by nephelometry; format: physicochemical; details: read-out: Kinetic_solubility
Method in brief: (§4)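 DMSO stock serially diluted and spiked into pH 6.5 phosphate buffer or 0.01 M HCl (about pH 2.0), final 1% DMSO. Solubility range determined by nephelometry.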

[9] = Intrinsic clearance in human liver microsomes assessed per mg of protein at 1 uM by LC/MS analysis; format: ADME; details: read-out: CLH; method in brief: as §3
[10] = Half life in human liver microsomes at 1 uM by LC/MS analysis; format: ADME; method in brief: as §3
[11] = Kinetic solubility of compound in phosphate buffer at pH 6.5 by nephelometry; format: physicochemical; details: read-out: Kinetic_solubility; method in brief: as §4
[12] = Apparent half life in human plasma incubated for 4 hrs by UPLC/MC analysis; format: ADME, cell-free; details: read-out: t1/2(app)
Method in brief: (§5)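 Pooled plasma (human n=3 donors; mouse from multiple animals), thawed and spiked to nominal 500 ng/mL test compound, final 0.2% DMSO and 0.4% acetonitrile (v/v). Incubated at 37°C, 4 h human or 6 h mouse. Duplicate samples taken at time points and snap-frozen. Quantified by UPLC/MS against matched-plasma standards. Half-life obtained by exponential decay fit of % remaining.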

[13] = Apparent half life in mouse plasma incubated for 6 hrs by UPLC/MC analysis; format: ADME, cell-free; details: read-out: t1/2(app); method in brief: as §5
[14] = Intrinsic clearance in mouse liver microsomes assessed per mg of protein at 1 uM by LC/MS analysis; format: ADME; details: read-out: CLH; method in brief: as §3

| SMILES | IC50 (Plasmodium falciparum [1]) [nM] | IC50 (Plasmodium falciparum [2]) [nM] | IC50 (Plasmodium falciparum [3]) [nM] | Activity (HEK293) | Ki [4] [nM] | Ki [5] [nM] | further results |
| --- | --- | --- | --- | --- | --- | --- | --- |
| CC(C)(C)C(=O)NC(C(=O)NO)c1ccc(-c2ccc(F)cc2F)cc1 (centres undefined) | 164 | 109 | 216 | Non-toxic | 5.2 | 2500 |  |
| CC(C)(C)C(=O)NC(C(=O)NO)c1ccc(F)cc1 (centres undefined) | 2010 | 1530 | 2090 | Non-toxic | 29 | 4000 |  |
| CC(C)(C)C(=O)NC(C(=O)NO)c1ccc(-c2ccccc2F)cc1 (centres undefined) | 207 | 131 | 210 | Non-toxic | 12 | 1600 |  |
| CC(C)(C)C(=O)NC(C(=O)NO)c1ccc(Br)cc1 (centres undefined) | 194 | 169 | 163 | Non-toxic | 41 | 65 |  |
| CC(C)(C)OC(=O)NC(C(=O)NO)c1ccc(-c2ccccc2)cc1 (centres undefined) |  |  |  |  | 55 | 37000 |  |
| CC(C)(C)C(=O)NC(Cc1ccc(Br)cc1)C(=O)NO (centres undefined) |  |  |  |  | 420 | 87000 |  |
| CC(C)(C)OC(=O)NC(C(=O)NO)c1ccc(F)cc1 (centres undefined) |  |  |  |  | 1700 | 5300 |  |
| CC(C)(C)OC(=O)NC(C(=O)NO)c1ccc(Br)cc1 (centres undefined) |  | 293 |  | Non-toxic | 80 | 27 |  |
| CC(C)(C)C(=O)NC(C(=O)NO)c1ccc(-c2c(F)c(F)c(F)c(F)c2F)cc1 (centres undefined) | 461 | 130 | 408 | Non-toxic | 8.4 | 1800 |  |
| CC(C)(C)OC(=O)NC(C(=O)NO)c1ccc(-c2ccncc2)cc1 (centres undefined) |  |  |  |  | 540 | 910 |  |
| CC(C)(C)C(=O)NC(C(=O)NO)c1ccc(-c2ccccc2)cc1 (centres undefined) | 190 | 96 | 219 | Non-toxic | 7 | 1600 |  |
| CC(C)(C)OC(=O)NC(Cc1ccc(I)cc1)C(=O)NO (centres undefined) |  |  |  |  | 21000 | 4300 |  |
| CC(C)(C)C(=O)NC(C(=O)NO)c1ccc(-c2ccc(F)c(F)c2)cc1 (centres undefined) | 170 | 139 | 195 | Non-toxic | 6.4 | 1400 |  |
| CC(C)(C)OC(=O)NC(C(=O)NO)c1ccc(-c2ccccc2F)cc1 (centres undefined) |  | 633 |  | Non-toxic | 41 | 950 |  |
| CC(C)(C)OC(=O)NC(C(=O)NO)c1ccc(-c2cccc(C(F)(F)F)c2)cc1 (centres undefined) |  |  |  |  | 140 | 2900 |  |
| C[C@H]1[C@H](OC(=O)CCC(=O)O)O[C@@H]2O[C@@]3(C)CC[C@H]4[C@H](C)CC[C@@H]1[C@@]24OO3 [ARTESUNATE] | 1.3 |  | 0.9 |  |  |  |  |
| CC(C)(C)OC(=O)NC(C(=O)NO)c1ccc(-c2ccc(F)cc2)cc1 (centres undefined) |  |  |  |  | 74 | 100000 |  |
| CC(C)(C)OC(=O)NC(C(=O)NO)c1ccc(-c2cccc(F)c2)cc1 (centres undefined) |  |  |  |  | 130 | 950 |  |
| CC(C)(C)C(=O)NC(Cc1ccc(-c2ccccc2)cc1)C(=O)NO (centres undefined) |  |  |  |  | 650 | 27000 |  |
| CC(C)(C)C(=O)NC(C(=O)NO)c1ccc(-c2ccc(F)cc2)cc1 (centres undefined) | 225 | 126 | 193 | Non-toxic | 33 | 6500 |  |
| Cn1cc(-c2ccc(CC(NC(=O)OC(C)(C)C)C(=O)NO)cc2)cn1 (centres undefined) |  |  |  |  | 14000 | 120000 |  |

| SMILES | IC50 (Plasmodium falciparum [1]) [nM] | IC50 (Plasmodium falciparum [2]) [nM] | IC50 (Plasmodium falciparum [3]) [nM] | Activity (HEK293) | Ki [4] [nM] | Ki [5] [nM] | further results |
| --- | --- | --- | --- | --- | --- | --- | --- |
| CC(C)(C)OC(=O)NC(C(=O)NO)c1ccc(-c2cccc(/C(N)=N\O)c2)cc1 (centres undefined) |  | 679 |  | Non-toxic | 140 | 1100 |  |
| Cn1cc(-c2ccc(C(NC(=O)C(C)(C)C)C(=O)NO)cc2)cn1 (centres undefined) |  |  |  |  | 7.2 | 11000 |  |
| CC(C)(C)C(=O)NC(Cc1ccc(F)cc1)C(=O)NO (centres undefined) |  |  |  |  | 37 | 63000 |  |
| CC(C)(C)C(=O)NC(C(=O)NO)c1ccc(-c2ccsc2)cc1 (centres undefined) | 110 | 103 | 100 | Non-toxic | 9.1 | 640 |  |
| CC(C)(C)C(=O)NC(C(=O)NO)c1ccc(-c2cccc(F)c2)cc1 (centres undefined) | 226 | 162 | 316 | Non-toxic | 6.2 | 550 |  |
| CC(C)(C)C(=O)NC(C(=O)NO)c1ccc(-c2c(F)cccc2F)cc1 (centres undefined) | 251 | 142 | 246 | Non-toxic | 13 | 4800 |  |
| CC(C)(C)C(=O)NC(C(=O)NO)c1ccc(-c2cc(F)cc(F)c2)cc1 (centres undefined) | 239 | 144 | 232 | Non-toxic | 92 | 580 |  |
| CC(C)(C)OC(=O)NC(C(=O)NO)c1ccc(-c2ccsc2)cc1 (centres undefined) |  |  |  |  | 64 | 20000 |  |
| CC(C)(C)OC(=O)NC(Cc1ccc(Br)cc1)C(=O)NO (centres undefined) |  |  |  |  | 7700 | 39000 |  |
| CC(C)(C)OC(=O)NC(C(=O)NO)c1ccc(-c2ccc(C(F)(F)F)cc2)cc1 (centres undefined) |  |  |  |  | 470 | > 500000 |  |
| CC(C)(C)OC(=O)NC(C(=O)NO)c1ccc(-c2ccc(/C(N)=N/O)cc2)cc1 (centres undefined) |  | 334 |  | Non-toxic | 18 | 400 |  |
| CC(C)(C)OC(=O)NC(Cc1ccc(-c2ccccc2)cc1)C(=O)NO (centres undefined) |  |  |  |  | 5200 | > 500000 |  |
| CC(C)(C)C(=O)NC(Cc1ccc(I)cc1)C(=O)NO (centres undefined) |  |  |  |  | 16 | 15000 |  |
| CC(C)(C)OC(=O)NC(C(=O)NO)c1ccc(-c2cccnc2)cc1 (centres undefined) |  |  |  |  | 220 | 1100 |  |
| CC(C)(C)OC(=O)NC(Cc1ccc(F)cc1)C(=O)NO (centres undefined) |  |  |  |  | 2800 | 18000 |  |
| Cn1cc(-c2ccc(C(NC(=O)OC(C)(C)C)C(=O)NO)cc2)cn1 (centres undefined) |  | 978 |  | Non-toxic | 56 | 1900 |  |
| Cn1cc(-c2ccc(CC(NC(=O)C(C)(C)C)C(=O)NO)cc2)cn1 (centres undefined) |  |  |  |  | 740 | 39000 |  |
| CC(C)(C)OC(=O)NC(C(=O)NO)c1ccc(-c2cc(F)c(F)c(F)c2)cc1 (centres undefined) |  |  |  |  | 200 | 19000 |  |
| CC(C)(C)OC(=O)NC(C(=O)NO)c1ccc(-c2ccccc2C(F)(F)F)cc1 (centres undefined) |  |  |  |  | 120 | 750 |  |
| CC(C)(C)C(=O)NC(C(=O)NO)c1ccc(-c2c(F)cc(F)cc2F)cc1 (centres undefined) | 267 | 125 | 450 | Non-toxic | 2.5 | 5900 |  |
| CC(C)(C)C(=O)NC(C(=O)NO)c1ccc(-c2cc(F)c(F)c(F)c2)cc1 (centres undefined) | 189 | 126 | 107 | Non-toxic | 60 | 78 | logD [6]: 3; half-life at 1 µM [7]: 1.15 h; solubility kinetic [8]: 12.5 µg/mL (≈ 32.9 µM); microsomal CLint at 1 µM [9]: 8 µL/min/mg; half-life at 1 µM [10]: 3.68 h; solubility kinetic [11]: 12.5 µg/mL (≈ 32.9 µM); half-life [12]: > 17 h; half-life [13]: > 25 h; microsomal CLint at 1 µM [14]: 25 µL/min/mg |
